Experimental data from ChEMBL document CHEMBL3997773, “Synthesis of C-4-Substituted Steviol Derivatives and Their Inhibitory Effects against Hepatitis B Virus” (J Nat Prod, 2016).
Active and inactive are the calls of the source. The rule behind the calls is not given here.

Key:
[1] = Effect on ISRE (unknown origin) promoter activity expressed in human HuH7 cells cotransfected with pHBV1.2 at 10 ug/ml after 24 hrs by luciferase reporter gene assay; type: cell-based
In short: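 Huh7 seeded in 24-well plates for 24 h. They were cotransfected with pHBV1.2 plus a luciferase reporter carrying the AP-2 (pAP2-Luc) or ISRE (pISRE-Luc) element, at 1 μg/well, and pRLSV40, in serum-free DMEM for 24 h. After a PBS wash, cells were placed in DMEM with 2% FBS and treated with 10 μg/mL. Luciferase was read from lysates; mean ± SD, n = 3.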

[2] = target: Transcription factor p65 (Homo sapiens) (UniProt Q04206); test: Decrease in NF-kB p65 phosphorylation in human HuH7 cells transfected with pHBV1.2 at 2.5 ug/ml after 2 days by immunoblot method relative to control; type: cell-based
Chain of Transcription factor p65 (Homo sapiens) (Q04206 whole entry): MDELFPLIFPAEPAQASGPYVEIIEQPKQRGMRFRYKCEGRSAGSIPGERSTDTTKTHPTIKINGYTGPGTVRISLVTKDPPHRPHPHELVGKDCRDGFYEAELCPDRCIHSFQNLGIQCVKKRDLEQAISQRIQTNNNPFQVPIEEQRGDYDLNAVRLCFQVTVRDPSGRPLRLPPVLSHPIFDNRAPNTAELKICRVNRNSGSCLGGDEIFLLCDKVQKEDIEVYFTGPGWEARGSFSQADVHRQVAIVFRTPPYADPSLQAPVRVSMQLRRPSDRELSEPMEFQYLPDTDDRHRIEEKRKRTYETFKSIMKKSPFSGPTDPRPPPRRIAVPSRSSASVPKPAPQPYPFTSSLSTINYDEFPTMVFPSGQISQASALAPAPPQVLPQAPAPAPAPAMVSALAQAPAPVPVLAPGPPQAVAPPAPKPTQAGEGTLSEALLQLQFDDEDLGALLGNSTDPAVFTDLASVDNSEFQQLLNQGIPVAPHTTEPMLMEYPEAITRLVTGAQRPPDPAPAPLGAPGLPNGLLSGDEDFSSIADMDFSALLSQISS
In short: (§1)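 Huh7 cells were transfected with pHBV1.2 for 2 days, then treated at 2.5, 5 or 10 μg/mL for another 2 days. Whole-cell protein was extracted with protease inhibitors. NF-κB p65/p50, phospho-p65, IKKα/β and IκBα/phospho-IκBα were detected by immunoblot. Blots are representative of three experiments.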

[3] = tested on: Hepatitis B virus subtype adw2; test: Antiviral activity against Hepatitis B virus subtype adw2 infected in human HuH7 cells assessed as reduction in SHBs level at 2.5 to 10 ug/ml after 2 days by immunoblot method; type: functional, cell-based
In short: (§2)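 Huh7 cells were transfected with pHBV1.2 (1.2-fold HBV adw2 genome) for 2 days, then exposed to 2.5, 5 or 10 μg/mL for another 2 days. Whole-cell protein was extracted with protease inhibitors. SHBs, HBcAg and HBx were detected by immunoblot, with α-tubulin for comparison.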

[4] = Selectivity index, ratio of TC50 for human HepG2.2.15 cells to IC50 for Hepatitis B virus subtype adw2 infected in human HepG2.2.15 cells assessed as inhibition of HBeAg secretion
[5] = tested on: Hepatitis B virus; test: Decrease in HBV X promoter activity infected in human HuH7 cells cotransfected with pHBV1.2 at 10 ug/ml after 24 hrs by luciferase reporter gene assay; type: cell-based
In short: (§3)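 Huh7 cells were seeded for 24 h, then cotransfected with pHBV1.2, pRLSV40 and a pGL4.17-based Core (nt 1636-1851), S (nt 3114-220), PreS (nt 2438-2855) or X (nt 1071-1357) promoter-luciferase construct for 24 h. Cells were then treated at 10 μg/mL for 24 h and lysates were assayed for luciferase. Mean ± SD, n = 3.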

[6] = Antiviral activity against Hepatitis B virus in human HepG2.2.15 cells assessed as inhibition of HBsAg secretion by EIA
[7] = tested on: Huh-7; test: Decrease in IKKbeta protein expression in human HuH7 cells transfected with pHBV1.2 at 5 ug/ml after 2 days by immunoblot method relative to control; type: functional; in short: as §1
[8] = tested on: Hepatitis B virus subtype adw2; test: Antiviral activity against Hepatitis B virus subtype adw2 infected in human HuH7 cells assessed as inhibition of viral DNA replication at 10 ug/ml cotreated with MAPK activator anisomycin after 2 days by RT-PCR method; type: functional, cell-based
In short: (§4)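 Huh7 cells were cotransfected with pHBV1.2 and, where stated, 0.5 or 2.5 μg pCMV-p65 (or empty vector) for 2 days, then treated at 10 μg/mL for 2 days. In separate wells, HBV-expressing cells received 10 μg/mL with or without anisomycin (10 μM) for 2 days. Secreted viral particles were kit-isolated and HBV DNA was measured by real-time PCR, n = 3.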

[9] = tested on: Huh-7; test: Decrease in NF-kB p65 protein expression in human HuH7 cells transfected with pHBV1.2 at 5 ug/ml after 2 days by immunoblot method relative to control; type: functional; in short: as §1
[10] = tested on: Hepatitis B virus; test: Decrease in HBV S promoter activity infected in human HuH7 cells cotransfected with pHBV1.2 at 10 ug/ml after 24 hrs by luciferase reporter gene assay; type: cell-based; in short: as §3
[11] = Antiviral activity against Hepatitis B virus subtype adw2 infected in human HuH7 cells assessed as reduction in HBcAg level at 5 ug/ml after 2 days by immunoblot method relative to control; type: functional; in short: as §2
[12] = Antiviral activity against Hepatitis B virus subtype adw2 infected in human HuH7 cells assessed as reduction in HBx level at 5 ug/ml after 2 days by immunoblot method relative to control; type: functional; in short: as §2
[13] = Antiviral activity against Hepatitis B virus subtype adw2 infected in human HuH7 cells assessed as inhibition of viral DNA replication at 10 ug/ml after 2 days by RT-PCR method relative to control; type: functional; details: Huh-7, 48 h; in short: as §4
[14] = Selectivity index, ratio of TC50 for human HepG2.2.15 cells to IC50 for Hepatitis B virus subtype adw2 infected in human HuH7 cells assessed as inhibition of HBsAg secretion
[15] = tested on: Huh-7; test: Decrease in NF-kB p50 protein expression in human HuH7 cells transfected with pHBV1.2 at 5 ug/ml after 2 days by immunoblot method relative to control; type: functional; in short: as §1
[16] = tested on: Huh-7; test: Decrease in p38 MAPK protein expression in human HuH7 cells transfected with pHBV1.2 at 5 ug/ml after 2 days by immunoblot method relative to control
[17] = Decrease in NF-kB (unknown origin) promoter activity expressed in human HuH7 cells cotransfected with pHBV1.2 at 10 ug/ml after 24 hrs by luciferase reporter gene assay; type: cell-based
In short: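 Huh7 cells were seeded for 24 h, then cotransfected with pHBV1.2, pRLSV40 and pAP1-Luc or pNF-κB-Luc responsive-element reporter for 24 h. Cells were treated at 10 μg/mL for 24 h and lysates were assayed for luciferase. Mean ± SD, n = 3, compared with untreated cells.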

[18] = tested on: Huh-7; test: Decrease in NF-kB p65 protein expression in human HuH7 cells transfected with pHBV1.2 at 10 ug/ml after 2 days by immunoblot method relative to control; type: functional; in short: as §1
[19] = tested on: Huh-7; test: Decrease in NF-kB p50 protein expression in human HuH7 cells transfected with pHBV1.2 at 10 ug/ml after 2 days by immunoblot method relative to control; type: functional; in short: as §1
[20] = tested on: Huh-7; test: Decrease in IKKalpha protein expression in human HuH7 cells transfected with pHBV1.2 at 10 ug/ml after 2 days by immunoblot method relative to control; type: functional; in short: as §1
[21] = Antiviral activity against Hepatitis B virus subtype adw2 infected in human HuH7 cells assessed as reduction in HBcAg level at 2.5 ug/ml after 2 days by immunoblot method relative to control; type: functional; in short: as §2
[22] = tested on: Huh-7; test: Cytotoxicity against human HuH7 cells infected with Hepatitis B virus subtype adw2 assessed as reduction in cell viability at >80 ug/ml after 3 days by MTS assay; type: cell-based; details: huh-7, 72 h
In short: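 HBV-expressing Huh7 cells were plated for 24 h, then exposed to serial dilutions (2.5–160 μg/mL) for 3 days. Viability was measured by MTS assay. Mean ± SD, n = 4, compared with untreated cells.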

C=C1C[C@@]23CC[C@H]4[C@@](C)(CCC[C@@]4(C)NC(=O)NCCCC)[C@@H]2CC[C@]1(O)C3
Activity [1]: inactive | fold change (FC) [2]: 0.95 | Activity [3]: Active | selectivity ratio [4]: 47.7 | Activity [5]: Active | IC50 [6]: 23.5 µM | fold change (FC) [7]: 0.97 | inhibition [8]: inactive | fold change (FC) [9]: 0.88 | Activity [10]: Active | fold change (FC) [11]: 0.81 | fold change (FC) [12]: 0.87 | inhibition at 10 µg/mL [13]: 38% | selectivity ratio [14]: 41.4 | fold change (FC) [15]: 0.97 | fold change (FC) [16]: 0.98 | Activity [17]: Active | fold change (FC) [18]: 0.33 | fold change (FC) [19]: 0.26 | fold change (FC) [20]: 0.46 | fold change (FC) [21]: 0.78 | Activity [22]: Toxic
